This is an account of results in ChEMBL document CHEMBL2331121, “Design, synthesis, and pharmacological characterization of N- and O-substituted 5,6,7,8-tetrahydro-4H-isoxazolo[4,5-d]azepin-3-ol analogues: novel 5-HT(2A)/5-HT(2C) receptor agonists with pro-cognitive properties” (J Med Chem, 2013).

Structures are written as SMILES. Calls of active or inactive are those of the source. The calls are words filed in the database; no cut-off is given here.

The target in assay [1] is T1, 5-hydroxytryptamine receptor 2C (Rattus norvegicus) (UniProt P08909).
T1 sequence (whole entry): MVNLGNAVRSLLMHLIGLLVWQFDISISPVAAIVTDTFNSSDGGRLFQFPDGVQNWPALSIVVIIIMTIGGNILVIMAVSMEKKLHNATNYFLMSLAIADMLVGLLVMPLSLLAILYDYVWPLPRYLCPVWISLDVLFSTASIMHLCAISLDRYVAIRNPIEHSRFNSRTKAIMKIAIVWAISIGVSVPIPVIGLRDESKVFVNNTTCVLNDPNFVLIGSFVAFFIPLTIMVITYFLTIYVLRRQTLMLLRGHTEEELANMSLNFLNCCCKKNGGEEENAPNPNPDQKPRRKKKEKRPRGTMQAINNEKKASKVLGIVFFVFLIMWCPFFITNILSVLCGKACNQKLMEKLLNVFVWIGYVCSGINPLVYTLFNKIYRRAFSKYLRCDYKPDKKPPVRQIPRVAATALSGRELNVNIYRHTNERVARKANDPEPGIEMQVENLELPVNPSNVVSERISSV
Briefly: Displacement of [125I]-N-(p-I-Bn)-THAZ from 5HT2C receptor in rat midbrain membrane after 1 hr by scintillation counting analysis. It is filed as cell membranes.

Assay [2] concerns Mus musculus. Kind of assay: Procognitive effect in C57Bl/6J mouse assessed as distance traveled in the familiar arm at 0.43 mg/kg, po administered 30 mins prior to acquisition trial measured after 24 hrs in presence of SB242084 (reference value: 31.5 +/- 2.9%). It is filed as functional. Put shortly: (§1)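 Male C57Bl/6J mice aged 8 weeks, two-trial place recognition Y-maze. 3 min acquisition with two arms open; 24 h ITI; 3 min retention with all three arms open. Drug given po 30 min before acquisition, vehicle 10% HP-βCD. SB242084 2.1 mg/kg co-administered where stated; doses as free base. Readouts are % distance, arm entries and time in each arm. Familiar arms pooled; one-way ANOVA.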

For assay [3], the target named is T2, 5-hydroxytryptamine receptor 2C (Homo sapiens) (UniProt P28335).
T2 sequence (whole entry): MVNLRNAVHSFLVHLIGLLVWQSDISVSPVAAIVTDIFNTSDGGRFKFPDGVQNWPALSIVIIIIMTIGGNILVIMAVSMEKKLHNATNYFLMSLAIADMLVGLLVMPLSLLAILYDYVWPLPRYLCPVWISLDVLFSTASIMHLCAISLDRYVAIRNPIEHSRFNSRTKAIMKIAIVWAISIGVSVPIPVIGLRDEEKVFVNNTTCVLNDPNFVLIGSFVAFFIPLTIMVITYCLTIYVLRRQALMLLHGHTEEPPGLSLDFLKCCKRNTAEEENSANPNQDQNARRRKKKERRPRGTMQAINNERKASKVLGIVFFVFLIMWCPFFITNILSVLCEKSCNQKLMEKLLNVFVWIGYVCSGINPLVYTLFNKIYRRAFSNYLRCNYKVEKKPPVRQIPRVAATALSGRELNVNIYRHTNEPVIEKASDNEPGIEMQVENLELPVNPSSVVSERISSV
Kind of assay: Ratio of EC50 for human 5HT2C receptor by calcium fiux-based fluorescence assay to […] accumulation-based TR-FRET assay. Type of assay: functional.

For assay [4], the target named is T3, 5-hydroxytryptamine receptor 2C (Homo sapiens, UniProt P28335).
T3 sequence (P28335 whole entry): T2 sequence (whole entry)
Briefly: Displacement of [3H]mesulergine from human 5HT2C receptor expressed in tsA201 cell membranes after 1 hr by scintillation counting analysis. For orientation: Displacement assays read how much labelled ligand stays bound in the presence of the test substance.

The target of assay [5] is T1, 5-hydroxytryptamine receptor 2C (Rattus norvegicus). Kind of assay: Displacement of [125I]-N-(p-I-Bn)-THAZ from 5HT2C in Sprague-Dawley rat hippocampal membrane at 100 uM after 40 mins by autoradiography. Type of assay: tissue-based. The following applies: Hippocampus.
Assay [6] concerns the target T4, 5-hydroxytryptamine receptor 2C (Rattus norvegicus, UniProt P08909).
T4 sequence (P08909 whole entry): T1 sequence (whole entry)
Kind of assay: (§2) Displacement of [125I]-N-(p-I-Bn)-THAZ from 5HT2C receptor in rat cerebral cortex membrane after 1 hr by scintillation counting analysis. It is filed as cell membranes.

For assay [7], the target named is T1, 5-hydroxytryptamine receptor 2C (Rattus norvegicus). The description is as §2. Type of assay: cell membranes.
The species named for assay [8] is Homo sapiens. Briefly: Selectivity ratio of EC50 for human 5HT2C receptor to EC50 for M1 muscarinic receptor (unknown origin) by FLIPR assay.
The test system of assay [9] is Mus musculus. Kind of assay: Procognitive effect in C57Bl/6J mouse assessed as number of familiar arm entry at 0.43 mg/kg, po administered 30 mins prior to acquisition trial measured after 24 hrs in presence of SB242084. Type of assay: functional. The method, boiled down:
as §1

In assay [10] the target is T1, 5-hydroxytryptamine receptor 2C (Rattus norvegicus). Kind of assay: Displacement of [125I]-N-(p-I-Bn)-THAZ from 5HT2C receptor in rat hippocampal membrane after 1 hr by scintillation counting analysis. The following applies: Hippocampus. It is filed as cell membranes.
The target of assay [11] is T3, 5-hydroxytryptamine receptor 2C. Briefly: Agonist activity at human 5HT2C receptor expressed in HEK293 cells assessed as induction of intracellular calcium release measured for 90 secs by fluorescence assay. The following applies: read-out: EC50. It is filed as functional, cell-based. Background: Calcium flux is commonly read through the fluorescence of an indicator in the cells.

Assay [12] addresses T5, 5-hydroxytryptamine receptor 2A (Homo sapiens, UniProt P28223). Briefly: Agonist activity at human 5HT2A receptor expressed in HEK293 cells assessed as accumulation of IP1 incubated for 1 hr at 37 degC followed by 15 mins at RT by TR-FRET assay. It is filed as functional, cell-based.
The subject of assay [13] is Mus musculus. Kind of assay: Procognitive effect in C57Bl/6J mouse assessed as distance traveled in the novel arm at 0.43 mg/kg, po administered 30 mins prior to acquisition trial measured after 24 hrs by Y-maze test (reference value: 37 +/- 5.8%). It is filed as functional. The method, boiled down:
as §1

Assay [14] addresses T1, 5-hydroxytryptamine receptor 2C (Rattus norvegicus). Briefly: Displacement of [125I]-N-(p-I-Bn)-THAZ from 5HT2C receptor in rat cerebellum membrane after 1 hr by scintillation counting analysis. Type of assay: cell membranes.
Assay [15] concerns Mus musculus. Kind of assay: Procognitive effect in C57Bl/6J mouse assessed as time spent in familiar arm at 0.43 mg/kg, po administered 30 mins prior to acquisition trial measured after 24 hrs by Y-maze test. It is filed as functional. Put shortly: as §1
Assay [16] has as its target T2, 5-hydroxytryptamine receptor 2C (Homo sapiens). Briefly: Agonist activity at human 5HT2C receptor expressed in HEK293 cells assessed as accumulation of IP1 incubated for 1 hr at 37 degC followed by 15 mins at RT by TR-FRET assay relative to 5HT. Type of assay: functional, cell-based. The method, boiled down:
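Polyclonal HEK293 lines stably expressing human 5-HT2A (variant 1) or 5-HT2C (INI isoform), detached and suspended at 1 × 10⁷ cells/mL in HBSS with 20 mM HEPES, 1 mM CaCl₂, 1 mM MgCl₂, pH 7.4. Ligands in buffer with 40 mM LiCl. Incubated 1 h at 37 °C, then 15 min RT. IP1 read by HTRF 665/615 ratio. Triplicate, at least four times.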
(Time-resolved FRET reads energy transfer from a long-lived donor to a nearby acceptor.)

Assay [17] addresses T5, 5-hydroxytryptamine receptor 2A. Briefly: Agonist activity at human 5HT2A receptor expressed in HEK293 cells assessed as induction of intracellular calcium release by fluorescence assay relative to 5HT. Type of assay: functional, cell-based. The method, boiled down:
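Stable polyclonal 5-HT2A or 5-HT2C HEK293 cells seeded on poly-D-lysine plates (6 × 10⁴ cells/well). Next day loaded with Fluo-4/AM for 1 h at 37 °C in HBSS/20 mM HEPES/1 mM CaCl₂/1 mM MgCl₂/2.5 mM probenecid, pH 7.4. Fluorescence (485 ex/525 em) recorded before and up to 90 s after agonist. Response relative to 5-HT on the same plate. Duplicate, at least three times.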

Assay [18] relates to Mus musculus. Kind of assay: Procognitive effect in C57Bl/6J mouse assessed as distance traveled in the familiar arm at 0.43 mg/kg, po administered 30 mins prior to acquisition trial measured after 24 hrs by Y-maze test (Rvb =31.5 +/- 2.9%). Type of assay: functional. The method, boiled down: as §1

T5 sequence (P28223 whole entry): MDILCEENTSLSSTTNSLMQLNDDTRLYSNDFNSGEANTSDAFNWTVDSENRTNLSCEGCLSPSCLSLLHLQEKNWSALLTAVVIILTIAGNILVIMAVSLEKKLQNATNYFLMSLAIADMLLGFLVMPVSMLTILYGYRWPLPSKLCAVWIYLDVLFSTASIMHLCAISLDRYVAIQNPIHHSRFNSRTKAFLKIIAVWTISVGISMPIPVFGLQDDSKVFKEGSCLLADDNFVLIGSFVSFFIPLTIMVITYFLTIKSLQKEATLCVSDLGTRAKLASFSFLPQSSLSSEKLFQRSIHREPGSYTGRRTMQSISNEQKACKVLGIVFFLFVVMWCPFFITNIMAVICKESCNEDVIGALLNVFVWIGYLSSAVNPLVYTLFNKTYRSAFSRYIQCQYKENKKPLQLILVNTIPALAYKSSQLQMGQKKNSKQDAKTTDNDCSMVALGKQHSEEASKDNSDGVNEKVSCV

One may read the Ki as the equilibrium dissociation constant of an inhibitor or competing ligand from its target. For orientation: EC50 means the concentration giving half of the maximal effect. As usually defined, the Emax is the maximal effect, on the per cent scale that the assay sets. `O=c1c2c(on1Cc1ccccc1)CCNCC2`: the outcome in assay [1], in [5], in assay [10] and in [14] was inactive. For the same compound, the Activity in assay [2] is 32.6%; in [7] it was “Dose-dependent effect”; in [9], 33.6%; in assay [13], 40.4%; in assay [15], 30.6%; in assay [18], 29.8%. Besides, the Ratio EC50 worked out at 2 in assay [3] and 20 in assay [8]. In addition, the Ki in assay [4] was 2300 nM; in assay [6] it was 724 nM. Besides, the EC50 turned out to be 420 nM in [11] and 2400 nM in [12]. Besides, the maximal effect (Emax) in [16] came to 92%; in [17], 80%.
